From ChEMBL document CHEMBL4257478, “Design, synthesis and evaluation of (R)-3-(7-(methyl(7H-pyrrolo[2,3-d]pyrimidin-4-yl)amino)-5-azaspiro[2.4]heptan-5-yl)-3-oxopropanenitrile as a JAK1-selective inhibitor” (Medchemcomm, 2018)

How the values were obtained:
CYP2A6 = molecular target: T1, CYP2A6 (Homo sapiens, UniProt P11509); test: Inhibition of CYP2A6 in human liver microsomes assessed as remaining activity at 10 uM using coumarin as substrate preincubated for 5 mins followed by addition of NADPH regenerating system and measured after 15 mins by LC-MS/MS analysis relative to control; assay type: ADME; details: probe coumarin, read-out: Activity
T1 sequence (P11509 whole entry): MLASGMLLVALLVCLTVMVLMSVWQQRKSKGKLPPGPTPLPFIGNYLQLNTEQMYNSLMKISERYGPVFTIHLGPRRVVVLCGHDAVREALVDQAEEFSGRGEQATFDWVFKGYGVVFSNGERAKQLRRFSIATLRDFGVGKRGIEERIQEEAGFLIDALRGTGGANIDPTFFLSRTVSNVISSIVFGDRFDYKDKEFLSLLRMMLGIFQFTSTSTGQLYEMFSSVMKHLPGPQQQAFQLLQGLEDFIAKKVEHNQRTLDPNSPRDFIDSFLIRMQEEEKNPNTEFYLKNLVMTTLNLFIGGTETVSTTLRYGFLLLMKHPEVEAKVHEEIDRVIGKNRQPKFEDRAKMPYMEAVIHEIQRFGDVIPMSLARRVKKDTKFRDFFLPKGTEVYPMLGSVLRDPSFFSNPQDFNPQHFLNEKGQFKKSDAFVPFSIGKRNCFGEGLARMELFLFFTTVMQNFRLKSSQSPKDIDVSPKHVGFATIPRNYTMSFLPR
How it was run: (§1)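 Human liver microsomes (0.25 mg/mL) in 0.1 M phosphate buffer with test article at 0 or 10 μM and substrate cocktail, preincubated 5 min at 37 °C. Cocktail A: phenacetin 50 μM, coumarin 2.5 μM, S-mephenytoin 100 μM, dextromethorphan 5 μM, midazolam 2.5 μM. Cocktail B: bupropion 50 μM, amodiaquine 2.5 μM, tolbutamide 100 μM, chlorzoxazone 50 μM. NADPH system added, then 15 min at 37 °C; acetonitrile quench, LC-MS/MS.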

CYP3A4 = CYP3A4 (Homo sapiens, UniProt P08684); test: Inhibition of CYP3A4 in human liver microsomes assessed as remaining activity at 10 uM using midazolam as substrate preincubated for 5 mins followed by addition of NADPH regenerating system and measured after 15 mins by LC-MS/MS analysis relative to control; assay type: ADME; details: probe midazolam, read-out: Activity; how it was run: as §1
[1] = Metabolic stability in rat plasma assessed as parent compound remaining at 10 uM after 120 mins by LC-MS/MS method; assay type: ADME, cell-free; details: read-out: Stability
How it was run: (§2)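 Rat plasma spiked with test article at 10 μM and incubated at 37 °C, sampled at 0, 30 and 120 min. Acetonitrile containing chlorpropamide internal standard added, then vortexed and centrifuged at 4 °C; supernatant quantified by LC-MS/MS as % remaining. Procaine and diltiazem served as positive controls.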

Homo sapiens = species on record: Homo sapiens; test: Selectivity index, ratio of IC50 for human JAK2 to IC50 for human JAK1
How it was run: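 Kinase activity assays run as a commercial service at Km ATP; IC50 values fitted from concentration-response data; ratio of JAK2 to JAK1 IC50.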

[2] = Efflux ratio of apparent permeability from basolateral to apical side over apical to basolateral side in human Caco2 cells at 25 uM; assay type: ADME, cell-based; details: Caco-2
[3] = Metabolic stability in rat plasma assessed as parent compound remaining at 10 uM after 30 mins by LC-MS/MS method; assay type: ADME, cell-free; details: read-out: Stability; how it was run: as §2
CYP2C8 = molecular target: T2, CYP2C8 (Homo sapiens, UniProt P10632); test: Inhibition of CYP2C8 in human liver microsomes assessed as remaining activity at 10 uM preincubated for 5 mins followed by addition of NADPH regenerating system and measured after 15 mins by LC-MS/MS analysis relative to control; assay type: ADME; details: read-out: Activity
T2 sequence (P10632 whole entry): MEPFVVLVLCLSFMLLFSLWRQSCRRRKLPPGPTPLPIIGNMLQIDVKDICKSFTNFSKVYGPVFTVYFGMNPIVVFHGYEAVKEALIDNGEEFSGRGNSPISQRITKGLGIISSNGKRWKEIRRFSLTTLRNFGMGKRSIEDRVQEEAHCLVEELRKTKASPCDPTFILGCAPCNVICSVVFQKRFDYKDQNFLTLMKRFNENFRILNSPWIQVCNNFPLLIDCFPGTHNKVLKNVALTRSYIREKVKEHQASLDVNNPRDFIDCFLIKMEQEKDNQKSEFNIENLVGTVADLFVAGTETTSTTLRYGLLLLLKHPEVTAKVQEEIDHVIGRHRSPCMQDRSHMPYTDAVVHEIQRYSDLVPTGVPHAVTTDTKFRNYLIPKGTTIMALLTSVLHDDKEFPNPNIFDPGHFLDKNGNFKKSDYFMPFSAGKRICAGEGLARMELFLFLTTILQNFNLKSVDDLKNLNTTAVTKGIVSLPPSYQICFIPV

[4] = Lipophilicity, log P of the compound in neutral form; assay type: physicochemical; details: octanol/water
[5] = Apparent permeability across basolateral to apical side in human Caco2 cells at 25 uM measured every 15 mins for 60 mins by LC-MS/MS method; assay type: ADME, cell-based; details: Caco-2
How it was run: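 Caco-2 cells were seeded at 1×10^6 per 12-well transwell and grown 3 weeks. Test article was 25 μM in HBSS transport buffer (10 mM glucose, 4 mM bicarbonate, 1 mM HEPES, pH 7.4), added to the apical or basolateral side. Incubated 60 min at 37 °C with sampling every 15 min; LC-MS/MS read-out.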

CYP2E1 = CYP2E1 (Homo sapiens, UniProt P05181); test: Inhibition of CYP2E1 in human liver microsomes assessed as remaining activity at 10 uM using chlorzoxazone as substrate preincubated for 5 mins followed by addition of NADPH regenerating system and measured after 15 mins by LC-MS/MS analysis relative to control; assay type: ADME; details: probe chlorzoxazone, read-out: Activity; how it was run: as §1
CYP2D6 = CYP2D6 (Homo sapiens, UniProt P10635); test: Inhibition of CYP2D6 in human liver microsomes assessed as remaining activity at 10 uM using dextromethorphan as substrate preincubated for 5 mins followed by addition of NADPH regenerating system and measured after 15 mins by LC-MS/MS analysis relative to control; assay type: ADME; details: probe dextromethorphan, read-out: Activity; how it was run: as §1
Rattus norvegicus [6] = test: AUC (0 to infinity) in Sprague-Dawley rat at 5 mg/kg, iv after 0.08 to 24 hrs by LC-MS/MS method; assay type: ADME, organism-based; parameters: dose 5 mg/kg, time infinity, route intravenous; details: in vivo
How it was run: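 Male Sprague Dawley rats, 7-8 weeks old, n=4 per group. IV dose 5 mg/kg free base in 10% ethanol/90% PEG400; oral dose 10 mg/kg as corn oil suspension after 16 h fast. Blood taken 0.08-24 h (IV) or 0.25-24 h (PO). Plasma diluted in acetonitrile with internal standard, analysed by LC-MS/MS, parameters by non-compartmental analysis.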

Rattus norvegicus [7] = test: Antiarthritic activity in adjuvant-induced SPF LEW/SsNSlc rat arthritis model assessed as paw thickness at 5 mg/kg, po qd measured on 14 days; assay type: functional
How it was run: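 Lewis rats were 10 weeks old after 2 weeks acclimation. Immunized s.c. at the tail base with 0.1 mL complete Freund's adjuvant containing 10 mg/mL heat-killed mycobacterium. From day 12 post-immunization (day 1), n=10 per group, oral dosing once daily for 14 days, vehicle corn oil. Clinical score and hind paw measured twice weekly.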

CYP2D6, sequence (P10635 whole entry): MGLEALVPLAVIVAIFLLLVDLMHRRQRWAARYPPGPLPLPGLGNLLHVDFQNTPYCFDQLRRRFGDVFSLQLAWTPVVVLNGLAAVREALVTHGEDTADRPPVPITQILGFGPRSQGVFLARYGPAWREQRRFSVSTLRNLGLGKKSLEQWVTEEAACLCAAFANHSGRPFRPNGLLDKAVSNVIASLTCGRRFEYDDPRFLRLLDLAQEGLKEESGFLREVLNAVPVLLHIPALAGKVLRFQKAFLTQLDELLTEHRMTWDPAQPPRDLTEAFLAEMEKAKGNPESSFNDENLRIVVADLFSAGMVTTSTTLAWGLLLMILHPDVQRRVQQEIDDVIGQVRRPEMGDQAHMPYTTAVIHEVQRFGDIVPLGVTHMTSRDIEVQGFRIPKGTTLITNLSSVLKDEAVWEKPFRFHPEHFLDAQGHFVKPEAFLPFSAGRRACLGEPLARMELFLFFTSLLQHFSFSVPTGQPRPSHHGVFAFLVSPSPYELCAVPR
CYP2E1, sequence (P05181 whole entry): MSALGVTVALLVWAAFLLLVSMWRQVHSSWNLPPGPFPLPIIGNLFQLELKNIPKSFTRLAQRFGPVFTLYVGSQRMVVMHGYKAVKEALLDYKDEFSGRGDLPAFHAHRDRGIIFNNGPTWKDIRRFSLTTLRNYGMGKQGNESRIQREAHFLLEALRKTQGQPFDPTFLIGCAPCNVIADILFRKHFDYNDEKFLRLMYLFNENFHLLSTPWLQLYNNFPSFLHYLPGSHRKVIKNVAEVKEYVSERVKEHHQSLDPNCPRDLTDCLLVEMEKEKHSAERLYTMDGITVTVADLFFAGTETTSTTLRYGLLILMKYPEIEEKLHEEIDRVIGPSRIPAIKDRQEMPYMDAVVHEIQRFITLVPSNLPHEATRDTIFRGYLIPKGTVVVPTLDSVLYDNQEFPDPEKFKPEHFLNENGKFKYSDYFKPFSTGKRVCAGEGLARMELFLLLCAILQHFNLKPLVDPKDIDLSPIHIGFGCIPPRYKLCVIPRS
CYP3A4, sequence (P08684 whole entry): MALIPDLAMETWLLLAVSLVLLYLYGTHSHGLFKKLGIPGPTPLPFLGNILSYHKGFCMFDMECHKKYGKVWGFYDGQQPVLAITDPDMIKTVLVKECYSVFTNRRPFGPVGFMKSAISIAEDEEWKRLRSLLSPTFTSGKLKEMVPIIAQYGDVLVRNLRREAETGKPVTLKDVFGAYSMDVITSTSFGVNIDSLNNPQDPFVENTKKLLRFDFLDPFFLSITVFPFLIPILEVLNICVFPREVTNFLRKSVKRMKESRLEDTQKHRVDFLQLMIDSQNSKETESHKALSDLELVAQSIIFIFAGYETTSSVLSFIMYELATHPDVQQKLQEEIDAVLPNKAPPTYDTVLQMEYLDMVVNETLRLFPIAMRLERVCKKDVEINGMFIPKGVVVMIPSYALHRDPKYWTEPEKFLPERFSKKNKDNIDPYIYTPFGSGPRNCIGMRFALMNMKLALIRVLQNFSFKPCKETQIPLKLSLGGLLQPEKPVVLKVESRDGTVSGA

SMILES	activity at 0.25 h, 10 µM (CYP2A6)	activity at 0.25 h, 10 µM (CYP3A4)	remaining at 2 h, 10 µM [1]	Ratio IC50 (Homo sapiens)	efflux ratio at 25 µM [2]	remaining at 0.5 h, 10 µM [3]	activity at 0.25 h, 10 µM (CYP2C8)	logP [4]	Papp B→A at 1 h, 25 µM [5]	activity at 0.25 h, 10 µM (CYP2E1)	activity at 0.25 h, 10 µM (CYP2D6)	AUC (Rattus norvegicus [6])	Activity (Rattus norvegicus [7])
CCS(=O)(=O)N1C[C@H](N(C)c2ncnc3[nH]ccc23)C2(CC2)C1	96.7%	95.4%	> 100%	25	1.01	> 100%	> 100%	2.07	25.6 ×10⁻⁶ cm/s	63.9%	> 100%	–	–
CN(c1ncnc2[nH]ccc12)[C@H]1CN(S(=O)(=O)c2cccc(C#N)c2)CC12CC2	87.2%	33.2%	> 100%	10	1.17	> 100%	66.2%	3.69	15.7 ×10⁻⁶ cm/s	59.8%	90.3%	–	–
CN(c1ncnc2[nH]ccc12)[C@H]1CN(C(=O)CC#N)CC12CC2	92%	89.7%	89.6%	–	2.78	98.4%	81%	1.69	18.5 ×10⁻⁶ cm/s	50.3%	91.6%	920 ng·h/mL	10.33 mm
